{
  "source": "ChEMBL document CHEMBL1667749",
  "about": "“Design & synthesis of N'-[substituted] pyridine-4-carbohydrazides as potential anticonvulsant agents” (Eur J Med Chem, 2011)",
  "key": {"Mus musculus [1]": {"test_system": "Mus musculus", "assay": "Anticonvulsant activity in albino CF-1 mouse assessed as protection against maximal electroshock-induced seizures at 300 mg/kg, ip after 0.5 hrs", "assay_type": "functional, organism-based", "set-up": "dose 300 mg/kg", "method_in_brief": "(§1)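 Male CF-1 mice (18–25 g), i.p. in 0.5% methyl cellulose at 30, 100 and 300 mg/kg; MES: 60 Hz, 50 mA, 0.2 s through tetracaine-primed corneal electrodes; protection = abolished hind limb tonic extension. Value given as minimum dose active in half or more of mice.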"}, "Mus musculus [2]": {"test_system": "Mus musculus", "assay": "Anticonvulsant activity in albino CF-1 mouse assessed as protection against maximal electroshock-induced seizures at 300 mg/kg, ip after 2 hrs", "assay_type": "functional, organism-based", "set-up": "dose 300 mg/kg", "method_in_brief": "as §1"}, "Mus musculus [3]": {"test_system": "Mus musculus", "assay": "Anticonvulsant activity in albino CF-1 mouse assessed as protection against maximal electroshock-induced seizures at 300 mg/kg, ip after 4 hrs", "assay_type": "functional, organism-based", "set-up": "dose 300 mg/kg", "method_in_brief": "as §1"}, "Mus musculus [4]": {"test_system": "Mus musculus", "assay": "Anticonvulsant activity in albino CF-1 mouse assessed as protection against subcutaneous metrazol-induced seizures at 300 mg/kg, ip after 4 hrs", "assay_type": "functional, organism-based", "set-up": "dose 300 mg/kg", "method_in_brief": "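Male CF-1 mice, i.p. at 30, 100, 300 mg/kg in 0.5% methyl cellulose; metrazol dose convulsing 97% of animals injected s.c. in midline neck fold, mice isolated and watched 30 min; protected if no 3–5 s clonic spasm episode of limbs, jaws or vibrissae.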"}, "Mus musculus [5]": {"test_system": "Mus musculus", "assay": "Anticonvulsant activity in ip dosed albino CF-1 mouse assessed as dose required to protect against subcutaneous metrazol-induced seizures after 0.5 hrs", "assay_type": "functional", "method_in_brief": "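Male albino CF-1 mice (18-25 g) received i.p. compound suspended in 0.5% methyl cellulose at 30, 100 and 300 mg/kg. Metrazol at a dose convulsing 97% of animals was given s.c. in the midline neck fold, and mice were observed 30 min in isolation. A clonic spasm of about 3-5 s was the end point. The value is the minimum dose protecting half or more of the mice.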"}, "Mus musculus [6]": {"test_system": "Mus musculus", "assay": "Neurotoxicity in albino CF-1 mouse assessed as motor impairment at 300 mg/kg, ip after 0.5 hrs by rotarod test", "assay_type": "toxicity, organism-based", "set-up": "dose 300 mg/kg, route intraperitoneal", "conditions": "in vivo", "method_in_brief": "(§2)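 Minimal motor impairment in male CF-1 mice by rotorod after i.p. dosing; toxic if animal falls off rotating rod 3 times within 1 min. Screen doses 30, 100, 300 mg/kg; quantitative TD50 (95% confidence interval) determined at time of peak effect.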"}, "Mus musculus [7]": {"test_system": "Mus musculus", "assay": "Neurotoxicity in albino CF-1 mouse assessed as motor impairment at 300 mg/kg, ip after 4 hrs by rotarod test", "assay_type": "toxicity, organism-based", "set-up": "dose 300 mg/kg, route intraperitoneal", "conditions": "in vivo", "method_in_brief": "as §2"}},
  "note": "Active and inactive are the calls of the source. The rule behind the calls is not given here.",
  "data": [
    {"smiles": "CCCC(CCC)C(=O)[O-].[Na+]", "note": "[VALPROATE SODIUM]", "values": [
      {"measurement": "Activity", "setting": "Mus musculus [1]", "value": "inactive"},
      {"measurement": "Activity", "setting": "Mus musculus [2]", "value": "inactive"},
      {"measurement": "Activity", "setting": "Mus musculus [3]", "value": "inactive"},
      {"measurement": "Activity", "setting": "Mus musculus [4]", "value": "inactive"},
      {"measurement": "Activity", "setting": "Mus musculus [5]", "value": 300, "unit": "mg/kg"},
      {"measurement": "Activity", "setting": "Mus musculus [6]", "value": "Non-toxic"},
      {"measurement": "Activity", "setting": "Mus musculus [7]", "value": "Non-toxic"}
    ]}
  ]
}
